Data as given in ChEMBL document CHEMBL4513216, “Probing the Open Global Health Chemical Diversity Library for Multistage-Active Starting Points for Next-Generation Antimalarials” (ACS Infect Dis, 2020).

Experiment: Toxicity liver stage against HepG2, at 10uM
Type: cell-based
Set-up: test concentration 10 uM, cell line HepG2-A16-CD81EGFP
Details: human, HepG2-A16-CD81EGFP cells; read-out: INHIBITION
Method in brief: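 Uninfected HepG2-A16-CD81EGFP cells, 3 × 10^3 per well, 1536-well, plated on prespotted compound at 10 μM final, parasite-free screening media added to match infected plates; puromycin 10 μM positive, DMSO 0.5% negative; run in parallel with 48 h PbLuc assay at 37 °C, 5% CO2; viability by CellTiter-Glo luminescence, normalized to controls.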

| Structure (SMILES) | cytotoxicity at 10 µM [%] |
| --- | --- |
| Cc1cc2nc(CO[C@H]3CN(C4CCN(C)CC4)C[C@H]3F)[nH]c2cc1C | -11.6 |
| CC[C@H]1CN(S(=O)(=O)c2ccccc2)CC[C@H]1CC(=O)O | 1.7 |
| CS(=O)(=O)N1CC[C@@H](CC(=O)O)[C@@H](CC2=NCCc3cc(F)ccc32)C1 | 0.699 |
| COC(=O)c1cccc(C(=O)N2CCN(c3ccc(Cl)cc3)CC2)n1 | -7.55 |
| CC(=O)N1N=C(c2ccccc2)OC1C(=O)NCCc1cccc(F)c1 (centres undefined) | -1.08 |
| O=C1CCSCC(C(=O)N2CCCCC2)N1 (centres undefined) | -3.55 |
| CC(=O)N1CCC2(CC1)CCN(S(=O)(=O)c1ccccc1)C2 | 2.35 |
| N#CC1(C(=O)N2Cc3cc(-c4cc[nH]n4)ccc3C2c2cnco2)CC1 (centres undefined) | 25.5 |
| CC(=O)N1CC(c2ncn(C(C)C)n2)c2cc(C(=O)NC3CC3)ccc21 (centres undefined) | 4.11 |
| CS(=O)(=O)N1CCc2ncc(CNC(=O)C3CCC3)n2CC1 | 10.9 |
| Cc1cnc(C(=O)N2C[C@H]3CN(Cc4cccs4)C[C@H]3C2)cn1 | -148 |
| O=C(NCc1ccco1)c1nn(C2CCS(=O)(=O)C2)c2c1CCCC2 (centres undefined) | -11 |
| CC(=O)N1CC(=O)N(c2cnn(C)c2)CC12CCN(Cc1ccoc1)C2 (centres undefined) | -9.81 |
| CC(O)CCN(C)S(=O)(=O)Cc1ccc(Br)cc1 (centres undefined) | 3.47 |
| CC(C)CN(CC(C)C)Cn1ncc2cn(-c3ccccc3)nc2c1=O | 1.42 |
| CC(NC(=O)CN1C=Nc2ccccc2S1(=O)=O)c1ccccc1 (centres undefined) | -0.476 |
| CS(=O)(=O)Cc1ccccc1NCc1cc(Cl)ccc1Cl | 7.67 |
| CC(C(=O)NCc1ccnc(OCC(F)(F)F)c1)n1cncn1 (centres undefined) | 1.13 |
| O=C(NC1CCN(Cn2nc(-c3ccccc3)oc2=O)CC1)C1CC1 | 8.19 |
| CN(C)C(=O)Cc1ccc(NC(=O)NC2CC2)cc1 | 6.13 |
| CC1CN(C)c2ccccc2CN1C(=O)c1cc[nH]c(=O)c1 (centres undefined) | 4.96 |
| COC(=O)c1ccc(N2CCC(c3ccccc3)CC2)nn1 | -3.59 |

| Structure (SMILES) | cytotoxicity at 10 µM [%] |
| --- | --- |
| CC1(C)CCC(C(=O)O)c2ccccc21 (centres undefined) | -1.92 |
| CN(C)CC1CCN(Cc2nccn2CC(F)(F)F)CC1 | 4.99 |
| Cc1nc(-c2ccccc2C)n(CC(=O)NC(C)C2CC2)n1 (centres undefined) | 20.8 |
| NCc1ccnc(Oc2ccccc2)c1 | 2.87 |
| CN(CCC(F)(F)F)C(=O)[C@H]1CSCN1C(=O)OC(C)(C)C | -9.39 |
| CCCOCCNc1nc2c(s1)c(C)nn2C | -15.9 |
| CCC1CN(C(=O)c2ccccc2C#N)CCN1C(C)C (centres undefined) | -0.772 |
| COCCCN1CCC(CNc2nccc(-c3cnn(C)c3)n2)C1 (centres undefined) | -147 |
| CC(C)c1cc(NCC2(Cn3cccn3)CC2)n2nccc2n1 | -10.9 |
| CCCn1cnnc1CNC(=O)C1COc2ccc(OC)cc2C1 (centres undefined) | -2.06 |
| Cn1nc(CN2CCC(c3ccncc3)CC2)c2c(Cl)cccc21 | -6.06 |
| COCCOCC(=O)N1CCC(O)(c2ccc3nc(C)ccc3c2)CC1 | -1.01 |
| Cc1ncc(C(=O)N2CC[C@@]3(O)CCN(C4CCCCC4)C[C@H]3C2)cn1 | -135 |
| CCC(NC(=O)c1cc(CC(C)C)nn1C)c1ccnn1C (centres undefined) | -146 |
| CSCc1noc(Cn2ccc3ccccc3c2=O)n1 | 3.63 |
| Cc1nc(Cn2nc(C3CCNCC3)n(Cc3ccccc3)c2=O)no1 | -19.3 |
| O=C(c1cc(Cl)c2c(c1)OCCO2)N1CCCC(n2cncn2)C1 (centres undefined) | 1.56 |
| CC(C)NC(=O)N1C[C@H](OCc2cccnc2)[C@H]2COC[C@H]21 | 6.43 |
| CC(C)N(C)Cc1cnc2n1CCN(C(=O)Cc1cccs1)C2C (centres undefined) | 7.86 |
| Cc1cccc(CN2C[C@@H]3OCCN(c4cnccn4)[C@@H]3C2)n1 | 5.25 |
| CC(C)CN1CCN(C(=O)c2ccncc2F)Cc2cccnc21 | 1.71 |
| Cc1cccc(CN2C(=O)CO[C@@H]3CN(C4CCOCC4)C[C@H]32)c1 | -146 |
